H69AR inhibit: blocks growth of human H69AR lung tumor cells; H69AR lung tumor viability, ATP luminescence, 72 h; stronger effect = lower value; viability, % at 10 µM; 85,000 compounds, 6% hits;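 active = viability at or below 40%; inactive = viability above 40%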;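 also: multidrug resistant small cell line overexpressing MRP-1 efflux transporter; 100% = mean luminescence of untreated control wells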
PTEN del growth: suppresses growth of cells with PTEN deletion; HCT116 PTEN-null viability, CellTiter-Glo, 60 h; stronger effect = lower value; viability, % at 10 µM; 140,000 compounds, 1.2% hits; AID 827;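 active = viability at or below a set limit, 4 SD under the median of all tested compounds, cut at about 3.7% in these data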;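 also: PTEN knockout HCT116 line with beta catenin targeted HCT116 as companion control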
bCat KO growth: beta-catenin-lacking colon tumor cell growth suppression. HCT116 beta-catenin knockout viability, CellTiter-Glo, 60 h; stronger effect = lower value. viability, % at 10 µM. 140,000 compounds, 1.5% hits. AID 818;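 active = viability at or under a set limit, the compound median less 4 SD, cut at about 6% in these data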;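 also: 0% = Hyamine 1622 control at 20 µM and 100% = untreated cell control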
Candida biofilm: kills Candida albicans biofilms; C. albicans biofilm + clotrimazole, Alamar Blue; inhibition, % at 6 µM; 85,000 compounds, 0.14% hits; AID 834;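 active = inhibition above 20%; inactive = inhibition below 20%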;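 also: preformed 24 hr biofilms exposed to compound for 48 hr; 0% = biofilm without compound and 100% = blank killed by clotrimazole plus chlorhexidine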
Lung fibro prol: blocks proliferation of human lung fibroblasts; LL 47 human lung fibroblast viability, ATP luminescence; stronger effect = lower value; viability, % at 10 µM; 85,000 compounds, 1.1% hits;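 active = viability at or below 50% in the single dose screen; inactive = viability above 50%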;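 also: compound exposure lasted 72 h before the ATP readout; 100% = median luminescence of untreated cell-only wells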
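Material: human lung fibroblast line LL 47, low passage; Evaluation: viability percentage against median untreated-cell control; Buffer or medium: 15% FBS in IMEM; Incubation: 72 h compound exposure at 37 °C after overnight plating; Dosing: 0.1% DMSO in all compound wells; Measured by: CellTiter-Glo luminescence.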
HUVEC prolif 384: human endothelial cell proliferation inhibition | viability, % at 10 µM (by protocol) | HUVEC proliferation, CellTiter-Glo luminescence, 72 h; stronger effect = lower value | AID 648 | 86,000 compounds, 1.1% hits;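 active = viability at or below 30%; inactive = viability above 30%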;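 also: 100% = median luminescence of DMSO-only cell control wells on each plate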
* = called active by the depositor. The sample as a whole holds a higher share of hits than the screen did.

O=C(Nc1ccccc1Cl)NC1(C(=O)N2CCCCC2)CCCCC1 was read as H69AR inhibit 95, PTEN del growth 101, bCat KO growth 85, Candida biofilm 3, Lung fibro prol 96 and HUVEC prolif 384 96.
COC1(OC)C(/C=C/c2ccc(C)cc2)C(C#N)(C#N)C1(OC)OC (stereo not given) was read as H69AR inhibit 12*, PTEN del growth 6, bCat KO growth 8, Candida biofilm 8, Lung fibro prol 55 and HUVEC prolif 384 87.
Screening CC1CCCCC1NC(=S)Nc1ccc(SC(F)F)cc1 (stereo not given) returned H69AR inhibit 32*, PTEN del growth 11, bCat KO growth 40, Candida biofilm 6, Lung fibro prol 44* and HUVEC prolif 384 42.
For N#CC(c1ccc(Cl)cc1)c1ccc(Cl)nn1 (stereo not given) the results were H69AR inhibit 103, PTEN del growth 62, bCat KO growth 66, Candida biofilm 1, Lung fibro prol 107 and HUVEC prolif 384 92.
Screening Cc1ccc(C)n1NC(=O)c1ccccc1O returned H69AR inhibit 29*, PTEN del growth 48, bCat KO growth 55, Candida biofilm 4, Lung fibro prol 45* and HUVEC prolif 384 88.
For N#Cc1c(-c2ccc(Cl)cc2)ccn2nc(C3CCCCC3)nc12 the results were H69AR inhibit 31*, PTEN del growth 93, bCat KO growth 97, Candida biofilm -2, Lung fibro prol 86 and HUVEC prolif 384 94.
CCOC(=O)c1sc(NC(=O)c2ccc(Cl)s2)cc1C was read as H69AR inhibit 97, PTEN del growth 96, bCat KO growth 90, Candida biofilm 17, Lung fibro prol 104 and HUVEC prolif 384 67.
`Nc1nc(C2CC2)c(Sc2sc(N)nc2C2CC2)s1` gave H69AR inhibit 61, PTEN del growth 60, bCat KO growth 76, Candida biofilm 5, Lung fibro prol 89 and HUVEC prolif 384 68.
CC(NC(=O)c1cccs1)c1n[nH]c(=S)n1C (stereo not given) was read as PTEN del growth 93 and bCat KO growth 92.
O=C(NC(=S)N1CCN(c2ccc(C(F)(F)F)cc2[N+](=O)[O-])CC1)c1cccs1 was read as PTEN del growth 71 and bCat KO growth 57.
`O=S(=O)(c1ccc(Cl)c(Cl)c1)c1snnc1-c1ccccc1` gave H69AR inhibit -0.2*, PTEN del growth 1.3*, bCat KO growth 1.2*, Candida biofilm 0, Lung fibro prol 4.8* and HUVEC prolif 384 3.6*.
For COc1ccc([N+](=O)[O-])cc1NC(=O)c1ccc(CN(c2ccccc2)S(C)(=O)=O)cc1 the results were PTEN del growth 80 and bCat KO growth 89.
Screening c1ccc2c(c1)oc1c(Nc3ccc(CN4CCOCC4)cc3)ncnc12 returned H69AR inhibit 3.5*, PTEN del growth 22, bCat KO growth 23, Candida biofilm 3, Lung fibro prol 98 and HUVEC prolif 384 5.4*.
Screening Oc1c(CN2CCCCC2)cc(COCc2ccccc2)c2cccnc12 returned PTEN del growth 2.2* and bCat KO growth 1.7*.
For O=C1NC(=S)SC1=C1CCCC1 the results were H69AR inhibit 79, PTEN del growth 107, bCat KO growth 97, Candida biofilm 5, Lung fibro prol 105 and HUVEC prolif 384 102.
Screening C1CCN(c2nc(N3CCCCC3)nc(N3CCNCC3)n2)CC1 returned H69AR inhibit 0.4*, PTEN del growth 46, bCat KO growth 37, Candida biofilm 5, Lung fibro prol 85 and HUVEC prolif 384 86.
COc1ccccc1Nc1nc(N)nc(CN2CCC(Cc3ccccc3)CC2)n1 was read as H69AR inhibit 40*, PTEN del growth 73, bCat KO growth 77, Candida biofilm 5, Lung fibro prol 92 and HUVEC prolif 384 72.
COc1ccc(-c2cn3cc(C)ccc3n2)cc1OC was read as H69AR inhibit 39*, PTEN del growth 82, bCat KO growth 93, Candida biofilm 4, Lung fibro prol 98 and HUVEC prolif 384 87.
For O=c1c2ccccc2nc2ccc(NCc3ccco3)nn12 the results were H69AR inhibit 39*, PTEN del growth 68, bCat KO growth 65, Candida biofilm 8, Lung fibro prol 88 and HUVEC prolif 384 85.
